Source: PubChem BioAssay (Broad Institute)
Cneo AK release – Cryptococcus neoformans lysis via adenylate kinase release. C. neoformans lysis, adenylate kinase release luminescence, 4 h; normalised: neutral wells 0, clomiphene wells 100. lysis activity, % at 15 µM. 360,000 compounds, 0.2% hits;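 active = mean lysis activity across replicates of at least 80%, whatever share of replicates individually reach that level; inactive = mean lysis activity below 80%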
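Material: C. neoformans cells; Schedule: 4 h static compound exposure, 37 °C, read 1 h post-reagent; Measured by: adenylate kinase release luminescence; Read-out: signal increase indicating cell lysis; Controls: Clomiphene as positive lysis control.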
PfHsp90 yeast 2 – growth inhibition of yeast expressing Plasmodium Hsp90; inhibition, % at 9.4 µM; 310,000 compounds, 0.32% hits; S. cerevisiae expressing PfHsp90, BacTiter-Glo ATP, 48 h; yeast lacking PDR1 and PDR3 efflux regulators;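 active = every replicate shows inhibition above about 80%, whatever the replicate mean, limit read from the data; inconclusive = mean inhibition reaches the set limit but some replicate falls short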;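 also: 0% = DMSO neutral controls and 100% = 20 µM radicicol positive controls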
rRNA inh HTS – selective bacterial rRNA inhibition in E. coli; E. coli WT GFP vs humanized-ribosome RFP mutants, fluorescence, 24 h; active compounds read low; DMSO median 0, no signal -100; 350,000 compounds, 1.6% hits; GFP signal change (wild-type ribosome), % (test concentration not listed);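 active = significant combined selectivity score with lowered wild-type GFP, culture density cut under 30%, mutant RFP and density less affected; inactive = any of these conditions unmet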
AF4-AF9 inh – MLL-AF4/AF9 protein interaction inhibition; AlphaScreen, biotin-AF4 peptide binding to FLAG-AF9; inhibition, % at 10 µM; P42568; 350,000 compounds, 0.47% hits;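 active = every replicate reaching a set inhibition limit, whatever the replicate mean, cut at about 25% in these data; inconclusive = mean inhibition reaches that limit but some replicates miss it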;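 also: 0% = plate neutral control median and 100% = total signal loss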
Target sequence (P42568 whole entry, looked up): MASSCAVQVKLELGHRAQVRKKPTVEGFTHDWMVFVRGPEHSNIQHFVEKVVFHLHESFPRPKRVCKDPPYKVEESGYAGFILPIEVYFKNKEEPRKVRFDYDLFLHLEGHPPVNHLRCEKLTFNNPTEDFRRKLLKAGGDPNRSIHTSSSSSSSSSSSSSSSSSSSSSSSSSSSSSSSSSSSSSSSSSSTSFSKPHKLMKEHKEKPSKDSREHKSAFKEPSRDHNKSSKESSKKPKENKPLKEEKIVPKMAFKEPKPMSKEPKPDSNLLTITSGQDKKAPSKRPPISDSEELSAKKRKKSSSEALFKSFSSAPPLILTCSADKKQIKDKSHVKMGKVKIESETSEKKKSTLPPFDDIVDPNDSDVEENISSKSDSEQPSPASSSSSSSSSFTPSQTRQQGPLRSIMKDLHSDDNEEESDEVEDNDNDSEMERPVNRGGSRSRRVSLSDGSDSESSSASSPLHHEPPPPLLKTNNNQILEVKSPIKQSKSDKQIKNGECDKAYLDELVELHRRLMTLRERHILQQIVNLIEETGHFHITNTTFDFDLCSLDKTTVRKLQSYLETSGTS
DENV2 CPE rescue – inhibitors of DENV2 cytopathic effect | DENV2-infected cells, cytopathic effect rescue, plate reader | CPE inhibition, % at 9.99 µM | 350,000 compounds, 1.7% hits | AID 651640; in the data active = CPE inhibition above about 20%, passing the limit was not always enough; inconclusive = no clear call, values can overlap the other calls; tested in BHK-21 cells;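 also: 0% = median of neutral control wells and 100% = median of positive control wells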
S100A4 MyoIIA – inhibitors of human S100A4 binding to myosin IIA peptide; 360,000 compounds, 0.14% hits; P26447; S100A4/TAMRA-MyoIIA peptide fluorescence polarization; AID 652163; inhibition, % at 10.7 µM;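 active = mean inhibition of at least 70% across replicates, with every replicate also reaching that level; inconclusive = mean inhibition reaches 70% but some replicates fall short; inactive = mean inhibition below 70%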
Target sequence (P26447 whole entry, looked up): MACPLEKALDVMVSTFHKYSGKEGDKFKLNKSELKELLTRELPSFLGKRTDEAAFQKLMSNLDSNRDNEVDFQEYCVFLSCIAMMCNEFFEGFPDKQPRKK
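assay system = human S100A4 monomer with TAMRA-labelled myosin IIA peptide | also added = labelled myosin peptide probe, 5 nM | incubation = 5 min between mix addition and reading | control set = DMSO and TFP controls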
AID977621 – growth inhibition of wild-type GFP E. coli, dose response, H69 mutant RFP, cherry-pick; shares compounds with rRNA inh HTS; E. coli wild-type GFP strain growth, fluorescence, 24 h; activity change, negative = inhibition at 50 µM; 1,900 tested, under 10 active; AID 977621;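 active = Wild-type ribosome reporter drop at least double the humanized mutant ribosome reporter drop, growth loss under a set limit; inconclusive = no clear call, values can overlap the other calls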;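 also: wild-type GFP and H69 mutant RFP strains grown together 50/50 in each well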
AID977628 – E. coli growth inhibition, wild-type GFP versus h24 humanized RFP strain, dose response, h24 mutant RFP vs wild-type GFP, cherry-pick | shares compounds with rRNA inh HTS | E. coli WT GFP strain growth, fluorescence, 24 h | activity change, negative = inhibition at 50 µM | 1,900 tested, under 10 active | AID 977628;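 active = compound lowering the normal-ribosome reporter at least twice as much as the humanized-ribosome reporter, growth loss under a set limit; inconclusive = no clear call, values can overlap the other calls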;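 also: wild-type GFP and h24 humanized RFP strains co-cultured 1 to 1 per well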
* marks the source's active call; other numbers are inactive results; ? = inconclusive; . = no result given; [ ] = remark or other dose. Most compounds without a hit are left out; they make up all but 3.2% or so of the library.

SMILES	Cneo AK release	PfHsp90 yeast 2	rRNA inh HTS	AF4-AF9 inh	DENV2 CPE rescue	S100A4 MyoIIA	AID977621	AID977628
C[n+]1ccccc1/C=C/c1cc(Br)ccc1O	0.1	9.6	-21.3*	15.5	-3.9	2.8	.	?
O=C(CCCn1c(=S)[nH]c2ccsc2c1=O)Nc1ccc2c(c1)OCCO2	2.1	10.3	-20.7*	-0.4	8.9	-1.3	-10.6	.
Cc1ccc(S(=O)(=O)N(C)C[C@H]2Oc3ccc(NC(=O)NC4CCCCC4)cc3C(=O)N([C@@H](C)CO)C[C@@H]2C)cc1	1.5	.	0.6	-1.5	1.4	-26.6	.	.
Cc1cc2nc(SCC(=O)O)nc(C)c2cc1C	0.2	-0.4	-17.4*	-0.5	8.0	-7.1	-15.7	.
CNC(=O)C[C@H]1CC[C@H]2[C@@H](COc3ccc(NC(=O)NC(C)C)cc3C(=O)N2C)O1	0.1	.	0.0	.	0.8	.	.	.
COc1ccc(S(=O)(=O)Nc2ccc3c(c2)C(=O)N([C@@H](C)CO)C[C@H](C)[C@@H](CN(C)S(=O)(=O)c2ccc(OC)cc2)O3)cc1	0.0	.	-2.0	-0.1	7.8	-55.0	.	.
O=C(C[n+]1ccc(Cc2ccccc2)cc1)Nc1ccc([N+](=O)[O-])cc1Cl	.	19.8	-30.5*	0.5	1.3	1.6	-6.45	-6.85
C[C@@H](NC(=O)C[C@@H]1CC[C@@H]2[C@H](COC[C@H](O)CN2C(=O)Nc2cccc(F)c2)O1)c1ccccc1	-0.6	.	-20.6*	-2.9	-1.4	2.2	.	?
CCCN(C)C[C@H]1Oc2cc(-c3ccncc3)ccc2S(=O)(=O)N([C@H](C)CO)C[C@H]1C	3.1	.	0.5	-0.6	1.1	6.5	.	.
Cc1cc(C(=O)Nc2cccc3c2O[C@H](CN(C)Cc2ccc4c(c2)OCO4)[C@H](C)CN([C@@H](C)CO)C3=O)n(C)n1	-3.6	.	0.0	-0.3	8.0	5.3	.	.
C=CCOc1ccc(C2C3=C(CCCC3=O)N(CC(=O)O)C3=C2C(=O)CCC3)cc1OCC	-0.8	-2.1	3.0	-12.1	-5.0	1.7	.	.
CCCCCc1nnc(NC(=O)C2COc3ccccc3O2)s1 (stereo not drawn)	3.4	0.0	-20.0*	-4.6	.	8.5	3.69	-11.1
Cc1ccsc1C(=O)C1CCCN(Cc2cc(F)ccc2-n2cccn2)C1 (stereo not drawn)	.	.	-32.6*	-2.6	-4.5	2.6	-12.9	-13.8
CC(C)(C)C(=O)O/N=C(\N)c1ccc([N+](=O)[O-])s1	.	-4.9	9.8	.	-1.8	-5.8	.	.
Cc1ccc(S(=O)(=O)Nc2ccc3c(c2)C(=O)N([C@@H](C)CO)C[C@H](C)[C@@H](CN(C)C(=O)c2ccccc2)OCCCC[C@@H](C)O3)cc1	0.7	.	-0.3	1.7	-3.8	52.5	.	.
O=C(N/N=C/c1ccncc1)NC1CCCCC1	.	-1.5	-6.5	2.7	.	-0.4	.	.
CO[C@H]1CN(C)C(=O)c2cc(NC(=O)c3ccno3)ccc2OC[C@H](C)N(S(C)(=O)=O)C[C@@H]1C	-2.2	.	3.0	-4.2	2.5	-8.3	.	.
COc1ccc(C2/C=C\CN(C(=O)Nc3ccc(C(F)(F)F)cc3)CC(=O)N2Cc2ccc(F)cc2)cc1 (stereo not drawn)	-7.7	8.7	.	.	.	.	.	.
COc1ccc(-c2cc(C(=O)N3CCCCC3)no2)cc1OC	-2.0	12.1	-22.6*	8.1	-1.9	-4.3	-6.96	?
O=C(Nc1cccnc1)c1sc2cccc(F)c2c1Cl	0.6	0.8	-19.9*	-3.2	-7.1	1.6	-8.16	-2.74
CCOc1ccc(CCNC(=O)CN2C(=O)CCSc3ccccc32)cc1	-0.5	-16.6	-20.4*	1.1	3.0	1.0	.	?
Cc1ccc(-c2nn(Cc3ccccc3)cc2C(=O)NCC2CCCO2)cc1 (stereo not drawn)	2.2	-6.3	3.9	0.5	5.4	-1.1	.	.
O=C(/C=C/c1cccc([N+](=O)[O-])c1)Nc1cccc(NC(=O)c2ccco2)c1	.	1.4	-4.8	4.0	-5.7	0.4	.	.
CC(=O)N1c2c(cc(Br)cc2S(=O)(=O)N2CCCCC2)CC1C (stereo not drawn)	0.3	-3.4	-19.4*	-0.5	3.2	-2.4	.	-6.52
O=C(C[C@H]1C=C[C@@H](NC(=O)c2ccc3c(c2)OCO3)[C@@H](CO)O1)NCc1ccc(Oc2ccccc2)cc1	.	.	-8.0	2.3	5.5	-3.2	.	.
SMILES	Cneo AK release	PfHsp90 yeast 2	rRNA inh HTS	AF4-AF9 inh	DENV2 CPE rescue	S100A4 MyoIIA	AID977621	AID977628
NS(=O)(=O)c1cc(C(=O)OCC(=O)Nc2ccccc2[N+](=O)[O-])ccc1Cl	.	-11.4	-19.7*	-0.5	-7.9	1.1	.	-10.7
COCC(=O)Nc1ccc2c(c1)[C@H]1C[C@H](CC(=O)NC3CCCCC3)O[C@@H](CO)[C@H]1O2	2.1	.	1.4	0.7	10.0	2.3	.	.
O=C(O)CCN(Cc1ccccc1)S(=O)(=O)c1ccc(Cl)cc1F	.	.	-20.2*	-9.0	2.9	-3.0	-5.93	?
C[C@@H]1CN([C@@H](C)CO)C(=O)Cc2cc(NS(=O)(=O)c3ccc(Cl)cc3)ccc2O[C@@H]1CN(C)S(C)(=O)=O	6.6	.	-0.1	-2.0	-4.2	5.2	.	.
CCOC(=O)C1NN=C(C(=O)c2ccccc2)C1c1ccc(OC)cc1 (stereo not drawn)	.	14.6	-25.2*	-0.2	3.1	-1.7	-8.95	-6.29
O=C(c1ccccc1F)N1CC[C@@H]2[C@H]1c1cc(C#Cc3ccccc3)ccc1N[C@@H]2CO	4.8	.	-5.5	.	.	.	.	.
COc1ccccc1S(=O)(=O)N[C@H]1CC[C@@H](CCn2cc(C3CC3)nn2)O[C@H]1CO	15.1	.	-0.6	1.2	-4.0	-1.2	.	.
COc1ccccc1NC(=O)N1CCCCN2[C@H](CO)[C@@H](c3ccc(C#Cc4ccccc4)cc3)[C@H]2C1	-0.7	.	-34.5	7.3	15.7	8.7	.	.
CN(C)C(CNS(=O)(=O)c1cc([N+](=O)[O-])ccc1Cl)c1ccco1 (stereo not drawn)	.	7.2	-2.3*	-1.1	3.7	0.6	.	-11.5
Cc1ccc(Nc2cc(C(=O)NCCCN3CCOCC3)c3ccccc3n2)cc1C	-1.9	-14.2	-21.9*	1.4	2.7	5.8	.	?
